Key:
Format in all cases: functional
SF-295 = assay: Cytotoxicity against human SF295 cells assessed as cell growth at 10 uM after 48 hrs by SRB assay relative to untreated control; conditions: SF-295, 48 h, read-out: Activity
In short: (§1)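 NCI-60 one-dose screen: each agent added at 10 µM, cultures incubated 48 h. Endpoint by sulforhodamine B protein-binding dye read spectrophotometrically; growth expressed as percent of untreated control cells.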

U-251 = assay: Cytotoxicity against human U251 cells assessed as cell growth at 10 uM after 48 hrs by SRB assay relative to untreated control; conditions: U-251, 48 h, read-out: Activity
In short: (§2)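 NCI-60 single-dose screen. Compounds were added to the cultures at 10 μM and incubated for 48 h. The end point was sulforhodamine B protein staining read spectrophotometrically. Growth is reported as percent of untreated control cells.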

IGROV-1 = assay: Cytotoxicity against human IGROV1 cells assessed as cell growth at 10 uM after 48 hrs by SRB assay relative to untreated control; conditions: IGROV-1, 48 h, read-out: Activity
In short: (§3)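 NCI-60 panel screen at a single concentration of 10 μM with 48 h incubation. Cell density measured by sulforhodamine B protein-binding dye and read spectrophotometrically. Growth expressed as percent of untreated control cells.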

CCRF-CEM = assay: Cytotoxicity against human CCRF-CEM cells assessed as cell growth at 10 uM after 48 hrs by SRB assay relative to untreated control; conditions: read-out: Activity; in short: as §3
MDA-MB-231 = assay: Cytotoxicity against human MDA-MB-231 cells assessed as cell growth at 10 uM after 48 hrs by SRB assay relative to untreated control; conditions: MDA-MB-231, 48 h, read-out: Activity; in short: as §1
RPMI-8226 = assay: Cytotoxicity against human RPMI8226 cells assessed as cell growth at 10 uM after 48 hrs by SRB assay relative to untreated control; conditions: RPMI-8226, 48 h, read-out: Activity; in short: as §1
Malme-3M = assay: Cytotoxicity against human MALME-3M cells assessed as cell growth at 10 uM after 48 hrs by SRB assay relative to untreated control; conditions: read-out: Activity; in short: as §3
UACC-62 = assay: Cytotoxicity against human UACC62 cells assessed as cell growth at 10 uM after 48 hrs by SRB assay relative to untreated control; conditions: UACC-62, 48 h, read-out: Activity; in short: as §2
CAKI-1 = assay: Cytotoxicity against human Caki1 cells assessed as cell growth at 10 uM after 48 hrs by SRB assay relative to untreated control; conditions: CAKI-1, 48 h, read-out: Activity; in short: as §3
RXF 393 = assay: Cytotoxicity against human RXF393 cells assessed as cell growth at 10 uM after 48 hrs by SRB assay relative to untreated control; conditions: RXF 393, 48 h, read-out: Activity; in short: as §1
OVCAR-8 = assay: Cytotoxicity against human OVCAR8 cells assessed as cell growth at 10 uM after 48 hrs by SRB assay relative to untreated control; conditions: OVCAR-8, 48 h, read-out: Activity; in short: as §1
[1] = Cytotoxicity against human OVCAR4 cells assessed as cell growth at 10 uM after 48 hrs by SRB assay relative to untreated control; conditions: OVCAR-4, 48 h, read-out: Activity; in short: as §1
PC-3 = assay: Cytotoxicity against human PC3 cells assessed as cell growth at 10 uM after 48 hrs by SRB assay relative to untreated control; conditions: PC-3, 48 h, read-out: Activity; in short: as §1
NCI-H226 = assay: Cytotoxicity against human NCI-H226 cells assessed as cell growth at 10 uM after 48 hrs by SRB assay relative to untreated control; conditions: NCI-H226, 48 h, read-out: Activity; in short: as §1
HT-29 = assay: Cytotoxicity against human HT-29 cells assessed as cell growth at 10 uM after 48 hrs by SRB assay relative to untreated control; conditions: HT-29, 48 h, read-out: Activity; in short: as §3
HOP-92 = assay: Cytotoxicity against human HOP92 cells assessed as cell growth at 10 uM after 48 hrs by SRB assay relative to untreated control; conditions: HOP-92, 48 h, read-out: Activity; in short: as §3
NCI-H322M = assay: Cytotoxicity against human NCI-H322M cells assessed as cell growth at 10 uM after 48 hrs by SRB assay relative to untreated control; conditions: read-out: Activity; in short: as §1
[2] = Cytotoxicity against human OVCAR5 cells assessed as cell growth at 10 uM after 48 hrs by SRB assay relative to untreated control; conditions: OVCAR-5, 48 h, read-out: Activity; in short: as §1
[3] = Cytotoxicity against human NCI-ADR-RES cells assessed as cell growth at 10 uM after 48 hrs by SRB assay relative to untreated control; conditions: read-out: Activity; in short: as §1
SNB-75 = assay: Cytotoxicity against human SNB75 cells assessed as cell growth at 10 uM after 48 hrs by SRB assay relative to untreated control; conditions: SNB-75, 48 h, read-out: Activity; in short: as §2
SK-OV-3 = assay: Cytotoxicity against human SKOV3 cells assessed as cell growth at 10 uM after 48 hrs by SRB assay relative to untreated control; conditions: SK-OV-3, 48 h, read-out: Activity; in short: as §2
HOP-62 = assay: Cytotoxicity against human HOP62 cells assessed as cell growth at 10 uM after 48 hrs by SRB assay relative to untreated control; conditions: HOP-62, 48 h, read-out: Activity; in short: as §3
[4] = Cytotoxicity against human Hs578T cells assessed as cell growth at 10 uM after 48 hrs by SRB assay relative to untreated control; conditions: Hs-578T, read-out: Activity; in short: as §3
SK-MEL-5 = assay: Cytotoxicity against human SK-MEL-5 cells assessed as cell growth at 10 uM after 48 hrs by SRB assay relative to untreated control; conditions: SK-MEL-5, 48 h, read-out: Activity; in short: as §2
MDA-MB-435 = assay: Cytotoxicity against human MDA-MB-435 cells assessed as cell growth at 10 uM after 48 hrs by SRB assay relative to untreated control; conditions: MDA-MB-435, 48 h, read-out: Activity; in short: as §1
BT-549 = assay: Cytotoxicity against human BT549 cells assessed as cell growth at 10 uM after 48 hrs by SRB assay relative to untreated control; conditions: BT-549, 48 h, read-out: Activity; in short: as §3
LOX IMVI = assay: Cytotoxicity against human LOXIMVI cells assessed as cell growth at 10 uM after 48 hrs by SRB assay relative to untreated control; conditions: read-out: Activity; in short: as §3
NCI-H23 = assay: Cytotoxicity against human NCI-H23 cells assessed as cell growth at 10 uM after 48 hrs by SRB assay relative to untreated control; conditions: NCI-H23, 48 h, read-out: Activity; in short: as §1
SW-620 = assay: Cytotoxicity against human SW620 cells assessed as cell growth at 10 uM after 48 hrs by SRB assay relative to untreated control; conditions: SW-620, 48 h, read-out: Activity; in short: as §2
NCI-H522 = assay: Cytotoxicity against human NCI-H522 cells assessed as cell growth at 10 uM after 48 hrs by SRB assay relative to untreated control; conditions: NCI-H522, 48 h, read-out: Activity; in short: as §1
SF-539 = assay: Cytotoxicity against human SF539 cells assessed as cell growth at 10 uM after 48 hrs by SRB assay relative to untreated control; conditions: SF-539, 48 h, read-out: Activity; in short: as §1

Cc1ccccc1C1=Nc2nc3ccccn3c2C(=O)[C@H](Cc2ccccc2)N1
growth at 10 µM (SF-295): 96.5%
growth at 10 µM (U-251): 100%
growth at 10 µM (IGROV-1): 108%
growth at 10 µM (CCRF-CEM): 105%
growth at 10 µM (MDA-MB-231): 104%
growth at 10 µM (RPMI-8226): 98.4%
growth at 10 µM (Malme-3M): 109%
growth at 10 µM (UACC-62): 103%
growth at 10 µM (CAKI-1): 88.8%
growth at 10 µM (RXF 393): 105%
growth at 10 µM (OVCAR-8): 92.8%
growth at 10 µM [1]: 98.7%
growth at 10 µM (PC-3): 89.4%
growth at 10 µM (NCI-H226): 99%
growth at 10 µM (HT-29): 115%
growth at 10 µM (HOP-92): 90.5%
growth at 10 µM (NCI-H322M): 106%
growth at 10 µM [2]: 101%
growth at 10 µM [3]: 95.4%
growth at 10 µM (SNB-75): 70.8%
growth at 10 µM (SK-OV-3): 111%
growth at 10 µM (HOP-62): 93.4%
growth at 10 µM [4]: 102%
growth at 10 µM (SK-MEL-5): 103%
growth at 10 µM (MDA-MB-435): 98.8%
growth at 10 µM (BT-549): 96.9%
growth at 10 µM (LOX IMVI): 91.7%
growth at 10 µM (NCI-H23): 95.3%
growth at 10 µM (SW-620): 103%
growth at 10 µM (NCI-H522): 121%
growth at 10 µM (SF-539): 99.4%

— ChEMBL document CHEMBL3124806, “Imidazopyridine-fused [1,3]-diazepinones: synthesis and antiproliferative activity” (Eur J Med Chem, 2014)
